Source: PubChem BioAssay (several laboratories)
SENP6 block: SENP6 protease inhibition | inhibition, % at 10 µM | 1.8% of 330,000 active | Recombinant SENP6 catalytic domain, aminoluciferin luminescence;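 active = inhibition above about 50% at the single tested dose, limit read from the data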
SENP1 FRET inh: blocks the human SENP1 SUMO protease catalytic domain. Q9P0U3. recombinant SENP1 catalytic domain, CyPet-SUMO1-YPet FRET cleavage. inhibition, % at 10 µM. 0.21% of 360,000 active. AID 624204;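 active = inhibition at least 30% at 10 µM, raw YFP signal under a set limit, fluorescence ratio 0.5 to 1.5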
Target sequence (Q9P0U3 419-644 limits assumed): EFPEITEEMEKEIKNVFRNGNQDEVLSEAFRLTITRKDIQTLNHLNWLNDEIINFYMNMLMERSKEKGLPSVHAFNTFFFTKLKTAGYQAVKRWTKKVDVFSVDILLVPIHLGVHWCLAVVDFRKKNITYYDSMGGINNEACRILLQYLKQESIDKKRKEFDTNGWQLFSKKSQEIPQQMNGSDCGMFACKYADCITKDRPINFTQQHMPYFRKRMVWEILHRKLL
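system = hSENP1 catalytic domain, recombinant | reagent = SFCypet-SUMO1-SFYpet substrate at 25 nM | doses = one dose per compound, 10 µM, 0.5% DMSO | incubation = enzyme reaction for 50 min at room temperature, dark | measured by = FRET, CFP and YFP emission | controls = no-enzyme low, enzyme-DMSO high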
HSP90 inh: inhibitors of HSP90 luciferase refolding in rabbit reticulocyte lysate. luciferase refolding luminescence, 3 h. inhibition, % at 5.6 µM. 0.91% of 290,000 active;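 active = inhibition above the screen-wide mean plus 3 SD, computed separately per campaign, cut at about 16% in these data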;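 note: inhibitors lower the luminescence because luciferase stays unfolded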
SENP8 block-1: SENP8 protease inhibition | purified SENP8, Z-RLRGG-aminoluciferin cleavage, luminescence | inhibition, % at 10 µM | 1.2% of 330,000 active; in the data active = inhibition above about 50%
Target sequence (Q96LD8 whole entry, looked up): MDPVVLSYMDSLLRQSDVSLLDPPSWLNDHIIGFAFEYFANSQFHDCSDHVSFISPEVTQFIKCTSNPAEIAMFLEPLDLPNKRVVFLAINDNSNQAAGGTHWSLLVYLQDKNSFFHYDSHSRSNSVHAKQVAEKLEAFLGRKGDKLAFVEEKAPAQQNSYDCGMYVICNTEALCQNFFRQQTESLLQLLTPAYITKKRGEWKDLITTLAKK
SENP7 inh: inhibitors of human SENP7 protease; inhibition, % at 5 µM; 1.5% of 330,000 active; recombinant SENP7, Z-RLRGG-aminoluciferin luminescence, 40 min;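 active = inhibition above about 50% at the single test dose, limit read from the data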
SENP8 block-2: blocks human SENP8 cleavage of Nedd8 substrate; recombinant SENP8, Nedd8 substrate fluorescence; 0.64% of 360,000 active; inhibition, % at 20 µM; AID 602440; in the data active = inhibition mostly above about 40%, no sharp cut-off; inactive = mostly below about 27%
SENP8 conf-1: confirmation of human SENP8 protease inhibitors | shares compounds with SENP7 inh | Recombinant SENP8, Z-RLRGG-aminoluciferin luminescence, 60 min | inhibition, % at 12.5 µM | 40% of 6,200 active | AID 488912;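 active = mean inhibition across replicates above about 50%, limit read from the data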
SENP6 conf: confirmation of human SENP6 protease inhibitors; 58% of 6,200 active; inhibition, % at 12.5 µM; shares compounds with SENP7 inh; AID 488915; recombinant SENP6, Z-RLRGG-aminoluciferin luminescence
SENP7 conf: human SENP7 inhibition, confirmed; inhibition, % at 12.5 µM; recombinant SENP7, Z-RLRGG-aminoluciferin luminescence, 40 min; 69% of 6,200 active; shares compounds with SENP7 inh
Casp3 SENP sel: caspase-3 inhibition (SENP selectivity assay); inhibition, % at 12.5 µM; shares compounds with SENP7 inh; purified caspase-3, Z-DEVD-aminoluciferin luminescence, 60 min; 60% of 6,200 active;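 active = mean inhibition above about 50%, limit read from the data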
Target sequence (P42574 28-227 limits assumed): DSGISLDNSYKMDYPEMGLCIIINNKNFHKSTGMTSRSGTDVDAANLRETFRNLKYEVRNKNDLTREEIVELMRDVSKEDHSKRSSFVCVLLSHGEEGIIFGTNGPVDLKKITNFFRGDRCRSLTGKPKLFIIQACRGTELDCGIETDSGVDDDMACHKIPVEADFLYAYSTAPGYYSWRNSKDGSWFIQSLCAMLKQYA
SENP luc ctr: counter-screen for SENP inhibitors: luminescence interference; 39% of 6,200 active; inhibition, % at 12.5 µM; AID 488919; shares compounds with SENP7 inh; Pre-incubated SENP8/Z-RLRGG-aminoluciferin, luciferase luminescence interference;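 active = mean inhibition above about 50% when retested at one dose, limit read from the data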
SENP8 conf-2: confirmation of human SENP8 protease inhibitors; inhibition, % at 25 µM; shares compounds with SENP8 block-2; purified SENP8, Nedd8-AMC/pro-Nedd8 cleavage fluorescence, 30 min; 15% of 1,400 active; AID 624319; in the data active = inhibition mostly above about 39%, no sharp cut-off; inactive = mostly below about 34%
A number is an active result; . = inactive; / = no result shown. In the library only some 2.9% were active in any assay of this set; here they are far more common.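 Rule for the calls, unless noted: active = mean inhibition above about 50% in the one-dose retest (limit read from the data); inactive = the rest.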

SMILES	SENP6 block	SENP1 FRET inh	HSP90 inh	SENP8 block-1	SENP7 inh	SENP8 block-2	SENP8 conf-1	SENP6 conf	SENP7 conf	Casp3 SENP sel	SENP luc ctr	others
c1ccc2c(NC3=NCCS3)cccc2c1	76	.	.	88	61	.	.	.	.	.	.
Cc1cccc(N/N=C/c2c(O)[nH]c(=S)[nH]c2=O)c1	.	.	/	84	.	.	94	94	101	96	58
CN1CC[C@@]2(C)c3cc(O)ccc3N(C)C2O1 (some centres not stated)	57	.	/	.	.	.	.	56	.	.	.
O=C(c1ccc(-c2ccccc2)cc1)C1CCCN(Cc2ccn[nH]2)C1 (configuration not stated)	.	.	.	.	.	.	/	/	/	/	/
O=[N+]([O-])c1cccc(CN2CC=C(c3ccc(F)cc3)CC2)c1	.	.	.	.	.	.	/	/	/	/	/
CN1CCN(c2c(F)cc([N+](=O)[O-])c(N)c2Br)CC1	.	.	.	.	.	.	/	/	/	/	/
CC(C)c1ccc(NC(=O)N2C[C@H]3C[C@@H](C2)c2cccc(=O)n2C3)cc1	.	.	.	.	.	.	/	/	/	/	/
CN1CC=C(/C=C/c2ccc(-c3ccccc3)cc2)CC1	86	/	.	76	81	/	72	88	97	88	72
COc1ccccc1N=Cc1c(O)n(C)c(=O)n(C)c1=O	63	.	.	.	56	.	.	.	73	.	59
C[N+](C)(C)CC1CCCC1=O (configuration not stated)	/	.	/	/	/	.	/	/	/	/	/
c1cncc(C2CCCCN2)c1 (configuration not stated)	.	.	.	.	.	55	/	/	/	/	/	SENP8 conf-2=.
Nc1c([N+](=O)[O-])cc(F)c(N2CCNCC2)c1Br	.	.	.	.	.	44	/	/	/	/	/	SENP8 conf-2=.
OCCOc1ccccc1	.	.	/	.	.	46	/	/	/	/	/	SENP8 conf-2=.
CN1CCN(c2cc(N3CCCCCC3)c(F)cc2[N+](=O)[O-])CC1	.	.	.	.	.	.	/	/	/	/	/
Clc1ccc(-c2nc3ccc(Cl)cn3c2CN2CCCCC2)cc1	/	.	.	/	/	.	/	/	/	/	/
Oc1ccc2c3c1O[C@H]1c4[nH]c5ccccc5c4C[C@@]4(O)C(C2)N(CC2CC2)CC[C@]314	.	/	.	.	.	/	/	/	/	/	/
Clc1cccc(Cl)c1NC1=NCCS1	/	.	/	/	/	.	/	/	/	/	/
COc1ccc(Cn2c(N)c(C(=O)NCc3ccco3)c3nc4ccccc4nc32)cc1OC	74	.	.	52	.	.	.	.	.	.	.
COCCNC(=O)c1c(NC(=O)c2ccc(Br)o2)n(Cc2ccccc2)c2nc3ccccc3nc12	83	.	.	82	.	.	.	.	.	.	.
O=c1cc(C2CCNCC2)[nH][nH]1	.	.	.	.	.	55	/	/	/	/	/	SENP8 conf-2=.
C=CC1CN2CCC1CC2C(OC(C)=O)c1ccnc2ccc(OC)cc12 (configuration not stated)	.	.	.	.	.	.	/	/	/	/	/
CC1CN(c2ccc([N+](=O)[O-])c3cccnc23)CC(C)N1 (configuration not stated)	.	.	.	.	.	.	/	/	/	/	/
COC(=O)C1=CO[C@H](C)[C@H]2CN3CC[C@@]4(C(=O)Nc5ccccc54)[C@@H]3C[C@H]12	.	.	/	.	.	.	/	/	/	/	/
CC(C)CCNC(=O)c1c(N)n(Cc2ccc3c(c2)OCO3)c2nc3ccccc3nc12	72	.	.	82	58	.	.	.	.	.	.
O=[N+]([O-])c1ccccc1CN1CC=C(c2ccc(F)cc2)CC1	.	.	.	.	.	44	/	/	/	/	/	SENP8 conf-2=.
SMILES	SENP6 block	SENP1 FRET inh	HSP90 inh	SENP8 block-1	SENP7 inh	SENP8 block-2	SENP8 conf-1	SENP6 conf	SENP7 conf	Casp3 SENP sel	SENP luc ctr	others
COc1ccc(OC)c(N2C(=O)/C(=C/c3ccco3)C(=O)NC2=S)c1	.	/	.	.	.	/	/	/	/	/	/
CCCNC(=O)c1c(N)n(Cc2ccc3c(c2)OCO3)c2nc3ccccc3nc12	54	.	.	53	.	.	.	.	.	.	.
CC(C)CNC(=O)c1c(N)n(Cc2ccc3c(c2)OCO3)c2nc3ccccc3nc12	91	.	.	91	73	.	.	.	.	.	.
CC1CCCCN1C(=O)c1ccc(N2CC3CC(C2)c2cccc(=O)n2C3)c([N+](=O)[O-])c1 (configuration not stated)	.	.	.	.	.	.	/	/	/	/	/
C[N+]1(C)C2CC(OC(=O)[C@H](CO)c3ccccc3)CC1C1OC12 (some centres not stated)	.	.	/	.	.	.	/	/	/	/	/
NNc1n[nH]c(=S)n1N	.	.	.	.	.	42	/	/	/	/	/	SENP8 conf-2=.
COC(=O)C1=C(c2ccc(OC(F)(F)F)cc2)C[C@@H]2CC[C@H]1N2C(=O)N1CCC(O)CC1	.	.	/	.	.	.	/	/	/	/	/
COc1ccc(OC)c(N2C(=O)NC(=O)/C(=C/c3ccc([N+](=O)[O-])s3)C2=O)c1	55	.	.	.	.	63	.	.	.	.	.
COc1ccc(/C=C/C2=CCN(C)CC2)cc1	.	.	.	.	.	.	/	/	/	/	/
O=[N+]([O-])c1ccc(N2CCCC2)c2ncccc12	.	.	.	.	.	81	/	/	/	/	/	SENP8 conf-2=.
CCN1CCN(c2cc(N3CCCC3)c([N+](=O)[O-])cc2F)CC1	.	.	.	.	.	42	/	/	/	/	/	SENP8 conf-2=.
CCCCCn1c(NC(=O)c2ccco2)c(C(=O)OCC)c2nc3ccccc3nc21	79	.	.	80	.	.	.	.	.	.	.
Cc1nonc1OCCNCCNc1ccc([N+](=O)[O-])c2cccnc12	.	.	.	.	.	43	/	/	/	/	/	SENP8 conf-2=.
COCCCNC(=O)c1c(NC(=O)c2ccco2)n(Cc2ccccc2)c2nc3ccccc3nc12	.	.	.	.	.	.	/	/	/	/	/
COc1cc([N+](=O)[O-])c2ncccc2c1[N+](=O)[O-]	/	.	/	/	/	.	/	/	/	/	/
CCCNC(=O)c1c(N)n(Cc2ccco2)c2nc3ccccc3nc12	.	/	.	.	.	/	/	/	/	/	/
O=c1c2ccccc2nc(Cc2ccccc2)n1-c1ccc(O)cc1	.	.	.	.	.	.	/	/	/	/	/
C=C(C)[C@H]1CN[C@H](C(=O)O)[C@H]1CC(=O)O	.	.	/	.	.	.	/	/	/	/	/
CCNCCNc1ccc([N+](=O)[O-])c2cccnc12	.	.	.	.	.	63	/	/	/	/	/	SENP8 conf-2=.
